Assay results: ChEMBL document CHEMBL5661979, “Pharmacological inhibition of BMK1 suppresses tumor growth through promyelocytic leukemia protein” (Cancer Cell, 2010)

Key:
[1] = Inhibition of NEK6/7 in human HeLa cells lysate pre incubated for 15 mins followed by ATP acyl phosphate probe addition and measured after 10 mins by LC-MS/MS analysis; type: subcellular
[2] = target: Phosphatidylinositol 5-phosphate 4-kinase type-2 gamma (Homo sapiens, UniProt Q8TBX8); assay: Inhibition of PIP5K2C in human HeLa cells lysate pre incubated for 15 mins followed by ATP acyl phosphate probe addition and measured after 10 mins by LC-MS/MS analysis; type: subcellular
[3] = target: Serine/threonine-protein kinase PLK1 (Homo sapiens, UniProt P53350); assay: Inhibition of PLK1 in human HeLa cells lysate pre incubated for 15 mins followed by ADP acyl phosphate probe addition and measured after 10 mins by LC-MS/MS analysis; type: subcellular
[4] = target: Calcium/calmodulin-dependent protein kinase type II subunit delta (Homo sapiens, UniProt Q13557); assay: Inhibition of CamK2d in human HeLa cells lysate at 50 uM pre incubated for 15 mins followed by ADP acyl phosphate probe addition and measured after 10 mins by LC-MS/MS analysis relative to control; type: subcellular; settings: time 25.0 min
[5] = target: Glycogen synthase kinase-3 beta (Homo sapiens, UniProt P49841); assay: Inhibition of GSK3B isoform 2 in human HeLa cells lysate at 50 uM pre incubated for 15 mins followed by ADP acyl phosphate probe addition and measured after 10 mins by LC-MS/MS analysis relative to control; type: subcellular; settings: time 25.0 min
[6] = target: Calcium/calmodulin-dependent protein kinase type 1D (Homo sapiens, UniProt Q8IU85); assay: Inhibition of CAMK1d in human HeLa cells lysate at 50 uM pre incubated for 15 mins followed by ADP acyl phosphate probe addition and measured after 10 mins by LC-MS/MS analysis relative to control; type: subcellular; settings: time 25.0 min
In short: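 KiNativ-type profiling in HeLa lysate (5 mg/mL total protein). Lysate preincubated 15 min with inhibitor at 50, 10, 2, 0.8 or 0 μM, then ATP or ADP acylphosphate probe added (5 μM final) for 10 min. Reaction stopped with urea and analysed by targeted MS, using up to four fragment ions per kinase peptide-probe conjugate. % inhibition calculated against untreated lysate. Duplicate reactions.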

[7] = target: Ribosomal protein S6 kinase alpha-1 (Homo sapiens, UniProt Q15418); assay: Inhibition of RSK1 domain 2 K1 site in human HeLa cells lysate at 10 uM pre incubated for 15 mins followed by ADP acyl phosphate probe addition and measured after 10 mins by LC-MS/MS analysis relative to control; type: subcellular; settings: time 25.0 min
[8] = test system: Serine/threonine-protein kinase PLK1 (Homo sapiens), P53350 [UNDEFINED MUTATION]; assay: Inhibition of PLK1 splice variant in human HeLa cells lysate at 10 uM pre incubated for 15 mins followed by ADP acyl phosphate probe addition and measured after 10 mins by LC-MS/MS analysis relative to control; type: subcellular; settings: time 25.0 min
[9] = Inhibition of PRKX/PRKY in human HeLa cells lysate at 10 uM pre incubated for 15 mins followed by ADP acyl phosphate probe addition and measured after 10 mins by LC-MS/MS analysis relative to control; settings: 25 min, condition cancer
[10] = target: Epidermal growth factor receptor (Homo sapiens, UniProt P00533); assay: Inhibition of EGFR in human HeLa cells lysate at 2 uM pre incubated for 15 mins followed by ADP acyl phosphate probe addition and measured after 10 mins by LC-MS/MS analysis relative to control; type: subcellular; settings: time 25.0 min
[11] = target: T1, Mitogen-activated protein kinase kinase kinase 7 (Homo sapiens) (UniProt O43318); assay: Inhibition of TAK1 in human HeLa cells lysate at 50 uM pre incubated for 15 mins followed by ATP acyl phosphate probe addition and measured after 10 mins by LC-MS/MS analysis relative to control; type: subcellular; settings: time 25.0 min
T1 sequence (whole entry): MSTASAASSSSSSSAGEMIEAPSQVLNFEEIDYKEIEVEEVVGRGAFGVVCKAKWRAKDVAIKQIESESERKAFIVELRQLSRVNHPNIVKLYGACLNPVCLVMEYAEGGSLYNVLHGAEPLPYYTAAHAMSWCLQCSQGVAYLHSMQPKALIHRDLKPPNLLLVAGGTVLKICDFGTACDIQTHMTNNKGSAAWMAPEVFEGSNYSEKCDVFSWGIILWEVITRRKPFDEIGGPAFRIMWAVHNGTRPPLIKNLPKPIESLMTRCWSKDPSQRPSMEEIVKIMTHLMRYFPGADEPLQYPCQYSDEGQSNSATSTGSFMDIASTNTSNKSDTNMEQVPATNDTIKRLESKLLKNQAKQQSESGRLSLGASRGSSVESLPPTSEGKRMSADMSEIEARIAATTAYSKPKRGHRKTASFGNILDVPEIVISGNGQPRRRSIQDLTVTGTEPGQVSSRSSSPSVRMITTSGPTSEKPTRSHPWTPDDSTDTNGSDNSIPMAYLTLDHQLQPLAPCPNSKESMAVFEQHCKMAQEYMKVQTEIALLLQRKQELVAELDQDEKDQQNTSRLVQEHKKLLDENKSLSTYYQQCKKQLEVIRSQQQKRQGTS

[12] = target: c-Jun N-terminal kinase, JNK (Homo sapiens, UniProt P45983+P53779+P45984); assay: Inhibition of JNK1/JNK2/JNK3 in human HeLa cells lysate at 50 uM pre incubated for 15 mins followed by ATP acyl phosphate probe addition and measured after 10 mins by LC-MS/MS analysis relative to control; type: subcellular; settings: time 25.0 min
[13] = target: Interleukin-1 receptor-associated kinase 1 (Homo sapiens, UniProt P51617); assay: Inhibition of IRAK1 in human HeLa cells lysate at 50 uM pre incubated for 15 mins followed by ATP acyl phosphate probe addition and measured after 10 mins by LC-MS/MS analysis relative to control; type: subcellular; settings: time 25.0 min
[14] = Inhibition of MAP3K2/3 in human HeLa cells lysate at 50 uM pre incubated for 15 mins followed by ATP acyl phosphate probe addition and measured after 10 mins by LC-MS/MS analysis relative to control; settings: 25 min, condition cancer
[15] = target: Serine/threonine-protein kinase SMG1 (Homo sapiens, UniProt Q96Q15); assay: Inhibition of SMG1 in human HeLa cells lysate at 10 uM pre incubated for 15 mins followed by ATP acyl phosphate probe addition and measured after 10 mins by LC-MS/MS analysis relative to control; type: subcellular; settings: time 25.0 min
[16] = target: T1, Mitogen-activated protein kinase kinase kinase 7 (Homo sapiens); assay: Inhibition of TAK1 in human HeLa cells lysate at 2 uM pre incubated for 15 mins followed by ATP acyl phosphate probe addition and measured after 10 mins by LC-MS/MS analysis relative to control; type: subcellular; settings: time 25.0 min
eIF-2-alpha kinase GCN2 = eIF-2-alpha kinase GCN2 (Homo sapiens, UniProt Q9P2K8); assay: Inhibition of GCN2 in human HeLa cells lysate at 2 uM pre incubated for 15 mins followed by ATP acyl phosphate probe addition and measured after 10 mins by LC-MS/MS analysis relative to control; type: subcellular; settings: time 25.0 min
[17] = target: Ribosomal protein S6 kinase beta-2 (Homo sapiens, UniProt Q9UBS0); assay: Inhibition of P70S6KB in human HeLa cells lysate at 2 uM pre incubated for 15 mins followed by ATP acyl phosphate probe addition and measured after 10 mins by LC-MS/MS analysis relative to control; type: subcellular; settings: time 25.0 min
[18] = Half life in Sprague-Dawley rat at 1 mg/kg, iv measured up to 8 hrs by LC-MS/MS analysis; type: ADME, organism-based; settings: in vivo
[19] = Cmax in Sprague-Dawley rat at 1 mg/kg, iv measured up to 8 hrs by LC-MS/MS analysis; type: ADME, organism-based; settings: in vivo

Chain of Ribosomal protein S6 kinase beta-2 (Q9UBS0 whole entry): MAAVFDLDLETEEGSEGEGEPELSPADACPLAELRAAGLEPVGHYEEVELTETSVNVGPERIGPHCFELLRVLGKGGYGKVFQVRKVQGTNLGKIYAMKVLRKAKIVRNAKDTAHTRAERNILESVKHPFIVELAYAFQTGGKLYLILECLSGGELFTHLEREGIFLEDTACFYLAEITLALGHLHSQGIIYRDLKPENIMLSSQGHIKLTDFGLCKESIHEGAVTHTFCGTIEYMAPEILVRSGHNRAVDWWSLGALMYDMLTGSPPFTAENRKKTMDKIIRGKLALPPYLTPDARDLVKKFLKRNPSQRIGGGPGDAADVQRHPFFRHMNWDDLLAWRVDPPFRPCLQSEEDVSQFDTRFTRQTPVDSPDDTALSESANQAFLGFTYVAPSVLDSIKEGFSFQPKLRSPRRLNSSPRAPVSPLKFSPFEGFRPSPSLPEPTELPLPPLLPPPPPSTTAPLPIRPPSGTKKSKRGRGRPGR
Chain of Glycogen synthase kinase-3 beta (P49841 whole entry, looked up, canonical isoform): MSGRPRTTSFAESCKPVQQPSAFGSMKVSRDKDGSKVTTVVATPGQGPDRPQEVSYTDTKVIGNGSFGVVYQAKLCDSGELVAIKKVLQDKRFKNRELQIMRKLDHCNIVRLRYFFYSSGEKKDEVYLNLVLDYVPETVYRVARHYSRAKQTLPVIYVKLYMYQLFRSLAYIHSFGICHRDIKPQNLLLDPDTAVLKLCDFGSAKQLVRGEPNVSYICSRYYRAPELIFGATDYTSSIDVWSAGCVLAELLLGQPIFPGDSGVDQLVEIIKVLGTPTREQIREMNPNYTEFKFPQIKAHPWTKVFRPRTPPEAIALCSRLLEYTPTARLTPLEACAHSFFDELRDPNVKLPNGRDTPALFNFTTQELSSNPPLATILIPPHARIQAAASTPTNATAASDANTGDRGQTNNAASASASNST
Chain of Calcium/calmodulin-dependent protein kinase type 1D (Q8IU85 whole entry, looked up, the tested form may be a part): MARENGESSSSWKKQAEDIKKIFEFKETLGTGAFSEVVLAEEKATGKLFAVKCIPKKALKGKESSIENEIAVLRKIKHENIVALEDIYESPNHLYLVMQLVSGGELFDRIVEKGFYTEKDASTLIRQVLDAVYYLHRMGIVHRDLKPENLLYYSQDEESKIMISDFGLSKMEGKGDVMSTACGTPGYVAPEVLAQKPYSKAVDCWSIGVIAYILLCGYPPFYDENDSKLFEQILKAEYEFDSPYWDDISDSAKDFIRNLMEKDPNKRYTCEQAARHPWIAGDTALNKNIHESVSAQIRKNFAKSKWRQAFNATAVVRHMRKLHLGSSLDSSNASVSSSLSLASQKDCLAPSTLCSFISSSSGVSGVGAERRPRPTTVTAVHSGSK
Chain of Interleukin-1 receptor-associated kinase 1 (P51617 whole entry, looked up): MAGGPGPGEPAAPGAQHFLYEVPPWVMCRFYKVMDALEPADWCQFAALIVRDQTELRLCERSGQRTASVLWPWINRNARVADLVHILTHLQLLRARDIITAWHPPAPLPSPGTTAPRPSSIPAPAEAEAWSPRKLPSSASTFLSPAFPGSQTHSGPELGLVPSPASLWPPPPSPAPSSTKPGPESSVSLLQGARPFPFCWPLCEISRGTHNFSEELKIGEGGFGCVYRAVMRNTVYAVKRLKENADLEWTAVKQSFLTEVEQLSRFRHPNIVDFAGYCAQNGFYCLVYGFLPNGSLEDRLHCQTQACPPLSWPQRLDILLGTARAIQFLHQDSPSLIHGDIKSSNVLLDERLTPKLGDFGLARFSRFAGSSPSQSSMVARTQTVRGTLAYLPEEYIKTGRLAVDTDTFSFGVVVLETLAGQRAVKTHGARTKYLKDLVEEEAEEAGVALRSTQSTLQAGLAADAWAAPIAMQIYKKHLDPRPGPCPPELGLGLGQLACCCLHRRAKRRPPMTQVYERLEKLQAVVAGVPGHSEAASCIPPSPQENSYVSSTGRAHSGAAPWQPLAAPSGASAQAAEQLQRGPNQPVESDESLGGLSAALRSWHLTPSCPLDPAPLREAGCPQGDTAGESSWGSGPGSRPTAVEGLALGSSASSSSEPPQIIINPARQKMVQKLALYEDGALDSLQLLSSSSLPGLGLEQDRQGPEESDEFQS
Chain of Ribosomal protein S6 kinase alpha-1 (Q15418 whole entry, the tested form may be a part, canonical isoform): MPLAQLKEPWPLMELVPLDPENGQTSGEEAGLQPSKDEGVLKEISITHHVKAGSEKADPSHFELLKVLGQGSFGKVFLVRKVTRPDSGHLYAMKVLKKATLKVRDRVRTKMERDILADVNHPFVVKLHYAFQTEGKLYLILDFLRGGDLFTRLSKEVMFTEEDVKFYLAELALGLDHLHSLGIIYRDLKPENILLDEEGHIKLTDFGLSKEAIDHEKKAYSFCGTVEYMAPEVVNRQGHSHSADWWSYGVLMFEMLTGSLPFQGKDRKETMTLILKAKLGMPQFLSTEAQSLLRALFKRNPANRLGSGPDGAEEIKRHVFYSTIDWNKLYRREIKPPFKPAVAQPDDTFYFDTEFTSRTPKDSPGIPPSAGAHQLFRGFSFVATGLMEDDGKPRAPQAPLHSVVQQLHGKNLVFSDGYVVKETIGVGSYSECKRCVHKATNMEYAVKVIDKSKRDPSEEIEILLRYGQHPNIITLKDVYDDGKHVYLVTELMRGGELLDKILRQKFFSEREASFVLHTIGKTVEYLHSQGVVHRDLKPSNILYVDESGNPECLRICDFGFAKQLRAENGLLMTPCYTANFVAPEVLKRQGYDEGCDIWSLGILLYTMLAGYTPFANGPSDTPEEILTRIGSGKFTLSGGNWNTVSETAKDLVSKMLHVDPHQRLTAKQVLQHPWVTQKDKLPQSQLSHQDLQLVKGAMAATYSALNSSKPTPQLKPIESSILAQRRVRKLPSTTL
Chain of Calcium/calmodulin-dependent protein kinase type II subunit delta (Q13557 whole entry, canonical isoform): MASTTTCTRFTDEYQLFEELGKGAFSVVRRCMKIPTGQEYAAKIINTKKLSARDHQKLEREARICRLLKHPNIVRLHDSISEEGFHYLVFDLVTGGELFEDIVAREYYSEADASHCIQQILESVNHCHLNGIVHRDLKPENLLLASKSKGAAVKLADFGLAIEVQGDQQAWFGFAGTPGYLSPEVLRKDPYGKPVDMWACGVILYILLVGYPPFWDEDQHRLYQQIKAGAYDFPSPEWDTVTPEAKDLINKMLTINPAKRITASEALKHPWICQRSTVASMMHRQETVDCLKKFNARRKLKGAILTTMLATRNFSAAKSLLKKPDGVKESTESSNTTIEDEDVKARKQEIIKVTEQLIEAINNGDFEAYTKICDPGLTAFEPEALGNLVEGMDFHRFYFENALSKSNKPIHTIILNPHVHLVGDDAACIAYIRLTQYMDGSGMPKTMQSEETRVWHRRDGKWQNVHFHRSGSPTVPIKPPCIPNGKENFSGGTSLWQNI
Chain of Epidermal growth factor receptor (P00533 whole entry): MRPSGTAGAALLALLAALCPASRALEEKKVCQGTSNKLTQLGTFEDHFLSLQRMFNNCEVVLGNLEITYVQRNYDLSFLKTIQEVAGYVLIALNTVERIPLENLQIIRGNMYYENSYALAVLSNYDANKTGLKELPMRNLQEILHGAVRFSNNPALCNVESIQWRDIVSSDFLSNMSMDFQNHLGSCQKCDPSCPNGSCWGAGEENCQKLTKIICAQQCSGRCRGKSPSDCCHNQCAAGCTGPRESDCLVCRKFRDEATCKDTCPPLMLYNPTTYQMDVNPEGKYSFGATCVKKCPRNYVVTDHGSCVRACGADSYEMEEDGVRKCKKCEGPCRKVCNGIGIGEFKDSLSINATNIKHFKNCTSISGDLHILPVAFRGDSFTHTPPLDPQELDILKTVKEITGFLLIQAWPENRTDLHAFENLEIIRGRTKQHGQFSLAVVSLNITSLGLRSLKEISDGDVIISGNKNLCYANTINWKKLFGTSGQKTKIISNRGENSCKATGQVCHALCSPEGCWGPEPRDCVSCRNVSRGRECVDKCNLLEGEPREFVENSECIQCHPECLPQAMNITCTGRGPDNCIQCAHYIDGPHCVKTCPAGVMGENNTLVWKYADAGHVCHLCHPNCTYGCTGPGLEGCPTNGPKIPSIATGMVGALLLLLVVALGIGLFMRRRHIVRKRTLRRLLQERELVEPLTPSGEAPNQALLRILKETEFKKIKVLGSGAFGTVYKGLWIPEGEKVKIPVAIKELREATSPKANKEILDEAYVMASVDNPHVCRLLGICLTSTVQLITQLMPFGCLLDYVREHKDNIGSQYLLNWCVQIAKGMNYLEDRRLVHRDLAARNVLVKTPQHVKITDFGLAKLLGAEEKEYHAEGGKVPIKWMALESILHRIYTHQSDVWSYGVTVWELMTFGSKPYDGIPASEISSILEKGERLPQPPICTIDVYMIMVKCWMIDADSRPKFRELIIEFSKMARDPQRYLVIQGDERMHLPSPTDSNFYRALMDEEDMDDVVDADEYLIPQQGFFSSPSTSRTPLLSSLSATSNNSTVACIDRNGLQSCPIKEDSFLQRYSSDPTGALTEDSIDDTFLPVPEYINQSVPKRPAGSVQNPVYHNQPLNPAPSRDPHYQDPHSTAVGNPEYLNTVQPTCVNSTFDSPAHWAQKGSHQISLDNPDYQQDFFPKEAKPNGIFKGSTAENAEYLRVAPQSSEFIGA
Chain of Phosphatidylinositol 5-phosphate 4-kinase type-2 gamma (Q8TBX8 whole entry): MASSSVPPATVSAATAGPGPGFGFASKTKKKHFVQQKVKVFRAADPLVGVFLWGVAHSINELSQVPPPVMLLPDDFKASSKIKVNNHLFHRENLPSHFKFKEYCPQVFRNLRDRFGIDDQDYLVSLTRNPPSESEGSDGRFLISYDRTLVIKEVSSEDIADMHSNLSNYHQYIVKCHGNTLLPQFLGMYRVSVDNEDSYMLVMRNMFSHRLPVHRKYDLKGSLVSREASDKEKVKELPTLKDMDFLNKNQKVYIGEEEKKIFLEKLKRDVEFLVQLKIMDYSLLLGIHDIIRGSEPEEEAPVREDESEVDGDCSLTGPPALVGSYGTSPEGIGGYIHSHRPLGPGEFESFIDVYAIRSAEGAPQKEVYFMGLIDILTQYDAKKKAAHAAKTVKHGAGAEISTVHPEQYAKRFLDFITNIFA

Q: For CCOc1cc(N2CCC(O)CC2)ccc1Nc1ncc2c(n1)N(C)c1ccccc1C(=O)N2C, which IC50 [1] is on record?
A: > 50 µM

Q: What about the IC50 [2] of the same compound?
A: > 50 µM

Q: What about the IC50 [3] of the same compound?
A: > 50 µM

Q: What about the inhibition [4] of the same compound?
A: 10.3%

Q: What about the inhibition [5] of the same compound?
A: 5.1%

Q: And the inhibition [6]?
A: -1.9%

Q: And the inhibition [7]?
A: 23.4%

Q: And the inhibition [8]?
A: 0.8%

Q: What about the inhibition at 10 µM [9] of the same compound?
A: -14.3%

Q: What about the inhibition [10] of the same compound?
A: 12.2%

Q: And the inhibition [11]?
A: 15.7%

Q: What about the inhibition [12] of the same compound?
A: -0.6%

Q: What about the inhibition [13] of the same compound?
A: -8.3%

Q: What about the inhibition at 50 µM [14] of the same compound?
A: -8.7%

Q: And the inhibition [15]?
A: 3.9%

Q: What about the inhibition [16] of the same compound?
A: -4.8%

Q: And the inhibition (eIF-2-alpha kinase GCN2)?
A: 0.2%

Q: And the inhibition [17]?
A: 1.9%

Q: And the half-life [18]?
A: 2 h

Q: What about the Cmax [19] of the same compound?
A: 927 nM
